Screens deposited in PubChem BioAssay by several laboratories.
In the library only some 2.7% were active in any assay of this set; here they are far more common.
MC4R ag barr: activates human MC4R beta-arrestin recruitment | U2OS MC4R beta-arrestin complementation, luminescence; percent of melanotan II response, DMSO zero | 0.98% of 360,000 active | activation, % at 8.9 µM | AID 540308 | P32245;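 active = activation above a per-plate cutoff, the mean activation of sample wells on that plate plus 3 SD, cut at about 8% in these data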
Target sequence (P32245 whole entry, looked up): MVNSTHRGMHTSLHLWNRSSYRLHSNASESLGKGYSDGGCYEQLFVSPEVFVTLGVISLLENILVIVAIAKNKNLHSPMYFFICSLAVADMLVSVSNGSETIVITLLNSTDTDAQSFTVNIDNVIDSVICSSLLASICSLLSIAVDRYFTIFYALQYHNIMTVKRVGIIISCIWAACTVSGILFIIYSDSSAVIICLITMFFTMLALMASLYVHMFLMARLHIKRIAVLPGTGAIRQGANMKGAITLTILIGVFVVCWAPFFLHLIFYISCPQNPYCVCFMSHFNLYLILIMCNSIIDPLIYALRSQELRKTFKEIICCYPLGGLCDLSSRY
NR2E3 ag-1: NR2E3 (human) agonism; Q9Y5X4; GST-NR2E3/biotin-RetCOR TR-FRET, 1536-well; inhibition of corepressor binding, % at 4.78 µM; 0.12% of 320,000 active; AID 2300;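 active = percent inhibition above the cutoff of mean plus 3 SD of all tested compounds, set per screening campaign, cut at about 20% in these data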;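 note: 0% = DMSO wells and 100% = biotin wells as full block of FRET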
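Assay system: NR2E3–RetCOR corepressor complex. Quantity: 1.35 nM GST-NR2E3. Buffer or medium: pH 7.5 Tris-based buffer. Reagent: biotinylated RetCOR corepressor at 7 nM final. Schedule: 5 h at 4 °C. Detection: TR-FRET, emission read at 617 and 671 nm. Replicates: one well per compound, singlicate testing.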
PG9 binder: small molecules binding HIV-1 gp120 antibody PG9; 0.43% of 360,000 active; inhibition, % at 6.7 µM; TR-FRET gp120-PG9 antibody binding; in the data active = inhibition above about 8.5%
NR2E3 ag-2: human photoreceptor-specific nuclear receptor agonism; Q9Y5X4; CHO-S Gal4-NCOR/VP16-NR2E3 two-hybrid, luciferase; inhibition of corepressor binding, % at 3.98 µM; 0.35% of 360,000 active; AID 602229;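 active = inhibition above the mean of all tested compounds plus 3 SD, cut at about 70% in these data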;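 note: 0% = DMSO with NR2E3 transfected cells and 100% = cells lacking NR2E3 construct; higher means lower luciferase signal from less NR2E3 corepressor binding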
NR1D1 modulator: modulates human Rev-erb alpha binding to DNA; P20393; Rev-erbα–FITC-DNA binding, fluorescence polarization, 90 min; activity, % at 10 µM; 0.79% of 370,000 active;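 active = activity above about 14%, limit read from the data; passing the limit was not always enough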;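 note: 0% = DMSO wells with 35 nM protein and 100% = DMSO wells with 750 nM protein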
MC4R antagonist: antagonists of human melanocortin 4 receptor (MC4R). 0.48% of 360,000 active. MC4R-expressing cells, MTII-stimulated cAMP, LANCE TR-FRET. inhibition, % at 6.5 µM. P32245;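 active = inhibition above its plate's cutoff, the mean of tested wells on that plate plus 3 SD, cut at about 29% in these data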;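 note: 0% = Melanotan II alone and 100% = Melanotan II plus saturating MCL0020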
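Test system: U2OS cells stably expressing human melanocortin 4 receptor (MC4R); also added: Melanotan II challenge; compound: 6.5 µM single dose; timing: 30-min compound preincubation, 1-h Melanotan II challenge, 1-h detection, room temperature; signal: Eu-cAMP/anti-cAMP TR-FRET, emission 671 nm; repeats: one well per compound, no replicates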
MC4R barr conf: human MC4R beta-arrestin agonism confirmation; shares compounds with MC4R ag barr; U2OS MC4R beta-arrestin recruitment, luminescence; scaled DMSO 0%, Melanotan II 100%; activation, % at 8.9 µM; 31% of 2,400 active;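 active = mean activation across replicates above the hit cutoff set in the earlier primary screen, cut at about 8% in these data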
MOR DOR agonist: activates mu-delta opioid heterodimer, MC4R agonist counter-screen; U2OS PathHunter beta-arrestin, beta-gal luminescence; percent of deltorphin B response, DMSO zero; shares compounds with MC4R ag barr; AID 602194; activation, % at 9.2 µM; 5.8% of 2,400 active;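 active = mean activation across replicates exceeds the hit threshold derived in the earlier primary screen, cut at about 18% in these data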;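 note: 100% = deltorphin B at 0.9 µM final and 0% = DMSO alone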
* marks the source's active call; other numbers are inactive results; . = not tested or not shown.

SMILES	MC4R ag barr	NR2E3 ag-1	PG9 binder	NR2E3 ag-2	NR1D1 modulator	MC4R antagonist	MC4R barr conf	MOR DOR agonist
COc1cc(OC)cc(C(=O)OCC(=O)Nc2ccc(N3CCCCC3)cc2)c1	13*	2	-1	-12	1	-2	2	10
CC1CCC(C(C)C)C(OC(=O)C[n+]2cc(-c3ccc(Cl)cc3)n3c2CCC3)C1 (centres undefined)	17*	-2	1	7	-7	14	4	4
O=[N+]([O-])c1ccc(N/N=C/c2ccc(OCc3cccc4ccccc34)cc2)nc1	-1	5	-3	-122	0	7	.	.
CCC(C)(C)c1ccc(OCCCC[n+]2ccccc2)c(C(C)(C)CC)c1	12*	3	0	-2	16	13	12*	6
O=C(OCC(=O)N1CCN(C(=O)c2ccco2)CC1)c1cc(-c2ccc(Cl)c(Cl)c2Cl)nc2ccccc12	11*	-2	1	-1	-13	-2	5	3
O=C(Cc1cccs1)Nc1ccc(-c2nnc(-c3ccco3)o2)cc1	11*	3	2	-6	-6	7	4	6
O=C(CN1CCOCC1)Nc1cccc(Br)c1	-1	-5	-3	23	-6	5	.	.
CCOc1ccc(NC(=O)CN(C)S(=O)(=O)c2cnc[nH]2)cc1	-3	0	-1	1	1	7	.	.
Cc1ccc(-c2nnc(-c3ccc4ccccc4c3)o2)cc1	10*	.	-1	-152	-14	3	-4	1
O=C(COc1ccc(Br)cc1Cl)NC(=S)Nc1ccccn1	1	-1	0	16	0	-1	.	.
Cc1ccc(N2C(=O)CS/C2=N\C(=S)Nc2ccccc2)cc1	27*	-46	-46	-3	-1	5	2	9
COc1cc(OC)cc(C(=O)Nc2ccc(NC(=O)c3ccco3)c(Cl)c2)c1	4	1	-1	-23	-5	1	.	.
Cc1ccc(NC(=S)NC(=O)c2cccs2)cc1F	-2	.	2	-103	-3	5	.	.
Cc1ccc(O)c(C(=O)/C=C/c2ccc3c(c2)OCCCO3)c1	23*	2	-1	-57	0	-3	24*	5
O=C(NC(c1ccccc1)c1ccsc1)C1CCN(CCOc2ccc(Cl)cc2Cl)CC1 (centres undefined)	54*	.	-1	-2	-1	-1	47*	9
COc1ccc(/C=N/NC(=O)CNC(=O)c2ccncc2)cc1	1	5	-3	-29	3	13	.	.
Nn1c(SCC(=O)NC2CCCCC2)nnc1-c1ccc(Cl)cc1	0	-5	4	-13	-3	6	.	.
COc1ccccc1-c1cn[nH]c1-c1ccc(OCc2ccc(F)cc2)cc1O	2	2	0	9	7	5	.	.
Cc1ccc2sc(N(CCCN(C)C)C(=O)c3ccc(Br)s3)nc2c1C	22*	4	0	-12	9	-2	19*	11
COc1ccc(C(=O)c2cccc(C(=O)c3ccc(OC)c(C)c3)c2)cc1C	-1	.	-1	11	-1	-3	.	.
COc1ccc2nc(-c3ccccc3)cc(OC)c2c1	4	0	1	-43	0	5	.	.
c1ccc(OCCCn2nnc(-c3ccncc3)n2)cc1	-2	5	-1	-7	-5	11	.	.
CC(C)c1ccc(NC(=O)COC(=O)/C=C/c2cccc(Br)c2)cc1	11*	-2	1	21	6	-2	5	3
CC(C)Oc1cc(F)ccc1-c1cc(C(=O)NCc2ccccn2)[nH]n1	0	.	0	11	-2	-4	.	.
O=C(O)CCCN1C(=O)/C(=C/c2cn(-c3ccccc3)nc2-c2cccs2)SC1=S	9.9*	.	1	-35	-2	19	6	1
SMILES	MC4R ag barr	NR2E3 ag-1	PG9 binder	NR2E3 ag-2	NR1D1 modulator	MC4R antagonist	MC4R barr conf	MOR DOR agonist
COc1ccc(/C=N\NC(=O)c2cc(OCC(F)(F)F)ccc2OCC(F)(F)F)cc1	11*	2	-2	5	3	-1	6	7
Cc1ccc2nc(NC(=O)c3cc(-c4ccco4)nc4ccccc34)sc2c1	23*	1	-1	-22	-6	3	13*	3
CC(=O)c1nn(-c2cccc(Br)c2)cc1C(=O)c1ccc(C)cc1	35*	1	3	-20	-4	1	6	6
CCOc1ccc(N2C(=O)/C(=C/c3cccs3)N(C)C2=S)cc1	26*	-3	0	4	-4	4	12*	4
CC(=O)Nc1ccc(NC(=O)c2cc(-c3ccc(C)c(C)c3O)n[nH]2)cc1	9.7*	3	-4	-40	1	-4	4	2
COc1ccc(-c2nnn(CC(=O)N(Cc3ccc(F)cc3)C(C(=O)NC3CCCC3)c3ccc(F)cc3)n2)cc1 (centres undefined)	9.7*	-1	0	8	0	0	0	3
COc1ccc(CNC(=O)CCN2C(=O)c3ccccc3C2=O)cc1OC	-1	2	-1	-4	-1	-4	.	.
CC[C@@H](C)[C@H](CN[C@H](CNC)C(C)C)NC[C@@H](C)c1ccc(CC(C)C)cc1	45*	2	-1	7	2	-1	16*	8
S=C(NCCCCN(Cc1ccc(Cl)cc1)c1ccc(Br)cn1)NCCCc1cnc[nH]1	10*	.	0	11	4	6	11*	7
COc1cc(CN2CCN(c3cccc(C)c3C)CC2)cc(Br)c1O	12*	-2	-2	-12	1	-17	0	7
Cc1cc(C)cc(CC(=O)N2CCC2(C)C(=O)NS(=O)(=O)c2ccc(Cl)s2)c1 (centres undefined)	-1	.	-2	5	0	2	.	.
Cc1ccc(S(=O)(=O)N2[C@@H](c3ccccc3)C(C(=O)O)=CC[C@H]2c2ccc(C(C)C)cc2)cc1	0	2	0	3	-3	6	.	.
CCCCC[n+]1ccn(C2=C([O-])c3ccccc3C(=O)/C2=N\S(=O)(=O)c2ccc(Br)cc2)c1	-1	3	0	-22	8	-4	.	.
Cc1cc(N2CCOCC2)n2nc(C)c(-c3ccccc3)c2n1	0	2	0	-3	-1	-9	.	.
C=CC[C@@H](CC(=O)OC(C)(C)C)C(=O)OC[C@H]1CCCN1C(=O)[C@@H](CC=C)CC(=O)N[C@H](CO)Cc1ccccc1	0	.	-1	18	4	5	.	.
CC(Nc1c([N+](=O)[O-])c(=O)oc2ccccc12)C(Cl)c1ccccc1 (centres undefined)	0	5	2	-1	6	4	.	.
COc1ccc(N2CCN(CC(=O)c3ccccc3)CC2)cc1	-2	-5	-1	-20	-1	16	.	.
